We go through five compounds from ChEMBL document CHEMBL1143599, “Design, synthesis, and antiviral activity of adenosine 5'-phosphonate analogues as chain terminators against hepatitis C virus” (J Med Chem, 2005).

The nature of series [1]: Cytotoxicity determined in Huh 7 cells. The format is cell-based. To be noted: human. Summed up: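 Huh7 cells; viability read by colorimetric MTT assay. CC50 taken as the concentration that cuts cell viability by 50%.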
The nature of series [2]: Effective concentration against Huh 7 cells. The series is classed as functional, cell-based, Homo sapiens. Summed up: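 HCV subgenomic replicon cells with luciferase readout, seeded at 6000 cells/well, compound added right after seeding, 48 h incubation. Cells then lysed and luciferase activity in lysate measured. Replicon RNA reduction inferred from the luciferase drop; EC50 is the concentration giving 50% reduction of viral replication.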

Molecules are shown by their SMILES. pEC50: −log10 of the molar value.

By CC50 is commonly meant the concentration at which the toxic effect on the cells reaches its halfway point. In general, pEC50 refers to −log10 of the EC50, conventionally taken in molar units. Low readings indicate a large EC50, high ones a small EC50. In series [1], `Nc1ncnc2c1ncn2[C@@H]1O[C@H](CCP(=O)(O)O)[C@@H](O)[C@H]1O` had a cytotoxic concentration (CC50) above 300 µM. Besides, the negative logarithm of the EC50 (pEC50) in series [2] was 3.70.

For `CC(C)(C)C(=O)SCCOP(=O)(CC[C@H]1O[C@@H](n2cnc3c(N)ncnc32)[C@](C)(O)[C@@H]1O)OCCSC(=O)C(C)(C)C`, the CC50 in series [1] came to 30 µM. This compound also gave a pEC50 in series [2] of 4.60.

In turn, `Nc1ncnc2c1ncn2[C@@H]1O[C@H](OCP(=O)(O)O)[C@@H](O)[C@H]1O` came in with a CC50 in series [1] above 300 µM. The compound further gave a pEC50 in series [2] of 4.19.

Turning to `Nc1ncnc2c1ncn2[C@@H]1C[C@H](OCP(=O)(O)O)[C@@H](O)[C@H]1O`, the CC50 in series [1] was 300 µM. In addition, in series [2], the negative logarithm of the EC50 (pEC50) was 4.52.

As for `C[C@@]1(O)[C@H](O)[C@@H](CCP(=O)(O)O)O[C@H]1n1cnc2c(N)ncnc21`, in series [1], the 50% cytotoxic concentration (CC50) was above 300 µM. The same compound showed a pEC50 in series [2] of 4.46.
